Experimental data: ChEMBL document CHEMBL1148947, “Prenylated benzophenones and xanthones from Hypericum scabrum” (J Nat Prod, 2004)
≈ marks a conversion by molar mass, not a printed value. Calls of active or inactive are those of the source. No cut-off for these calls is given here.

Key:
[1] = tested on: MCF7; experiment: Cytotoxicity against human MCF7 cells after 3 days by SRB assay; format: functional, cell-based; details: MCF7, 72 h
In short: (§1)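 Cells kept in RPMI-1640 with 25 mM HEPES, 0.25% sodium bicarbonate, 10% FBS and 100 µg/mL kanamycin. Freshly trypsinized cells seeded at 1500-7500 per well with compound diluted from DMSO stock. After 3 days, attached cells fixed with cold 50% TCA, stained with 0.4% SRB, and bound dye solubilized. Absorbance read at 562 nm. IC50 = 50% reduction relative to untreated cells. Below 50% inhibition at 20 mcg/mL, percent inhibition reported.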

[2] = tested on: A549; experiment: Cytotoxicity against human A549 cells after 3 days by SRB assay; format: functional, cell-based; details: A549, 72 h; in short: as §1
[3] = tested on: A549; experiment: Cytotoxicity against human A549 cells at 20 mcg/mL after 3 days by SRB assay; format: functional; details: for inhibition at 20 µg/mL: A549, 72 h; in short: as §1
[4] = tested on: MCF7; experiment: Cytotoxicity against human MCF7 cells at 20 mcg/mL after 3 days by SRB assay; format: functional; details: for inhibition at 20 µg/mL: MCF7, 72 h; in short: as §1

SMILES | IC50 [1] [µg/mL] | IC50 [2] [µg/mL] | Activity [3] | Activity [4] | inhibition at 20 µg/mL [3] [%] | inhibition at 20 µg/mL [4] [%]
CC1(C)CCc2c(c(O)cc3oc4cc(O)cc(O)c4c(=O)c23)O1 [HYPERXANTHONE E] | 19.3 (≈ 58.8 µM) | 18.5 (≈ 56.3 µM) | – | – | – | –
O=c1c(O[C@@H]2O[C@H](CO)[C@H](O)[C@H](O)[C@H]2O)c(-c2ccc(O)c(O)c2)oc2cc(O)cc(O)c12 | – | – | inactive | inactive | – | –
C=C(C)C(O)Cc1c(O)ccc2oc3cc(O)cc(O)c3c(=O)c12 (centres undefined) [HYPERXANTHONE D] | > 20 | > 20 | – | – | 43 | 34
O=c1c2cc(O)ccc2oc2cccc(O)c12 | 19.5 (≈ 85.5 µM) | 14.5 (≈ 63.5 µM) | – | – | – | –
C[C@@H]1O[C@@H](Oc2c(-c3ccc(O)c(O)c3)oc3cc(O)cc(O)c3c2=O)[C@H](O)[C@H](O)[C@H]1O [QUERCITRIN] | > 20 | > 20 | – | – | 12 | 18
CC(C)=CC[C@H]1C[C@]2(CC=C(C)C)C(=O)C(C(=O)c3ccccc3)=C(O)[C@](CC=C(C)C)(C2=O)C1(C)C | 10 (≈ 19.9 µM) | 13.7 (≈ 27.3 µM) | – | – | – | –
C[C@H]1O[C@@H](Oc2c(-c3cc(O)c(O)c(O)c3)oc3cc(O)cc(O)c3c2=O)[C@@H](O)[C@@H](O)[C@@H]1O [MYRICITRIN] | 11.2 (≈ 24.1 µM) | > 20 | – | – | 13 | –
O=c1c(O)c(-c2ccc(O)c(O)c2)oc2cc(O)cc(O)c12 [QUERCETIN] | 19.5 (≈ 64.5 µM) | > 20 | – | – | 21 | –
CC1(C)C=Cc2c(c(O)cc3oc4cc(O)cc(O)c4c(=O)c23)O1 [TOXYLOXANTHONE B] | > 20 | > 20 | – | – | 28 | 17
COc1ccc(O)c2c(=O)c3cc(O)ccc3oc12 | 15.2 (≈ 58.9 µM) | 8.5 (≈ 32.9 µM) | – | – | – | –
O=c1c(O)c(-c2cc(O)c(O)c(O)c2)oc2cc(O)cc(O)c12 [MYRICETIN] | 4.7 (≈ 14.8 µM) | 14.8 (≈ 46.5 µM) | – | – | – | –
CC(C)=CCc1c(O)c(O)cc2oc3cc(O)cc(O)c3c(=O)c12 | 18.4 (≈ 56 µM) | 18.5 (≈ 56.3 µM) | – | – | – | –
CC(C)=CCC[C@]1(C)[C@@H](CC=C(C)C)C[C@]2(C)C(=O)[C@@]3(CC=C(C)C)O[C@]2(O)[C@]1(C(=O)C(C)C)C3=O [HYPERIBONE J] | 17.8 (≈ 35.7 µM) | > 20 | – | – | 49 | –
O=c1c2ccc(O)c(O)c2oc2cc(O)cc(O)c12 | 9.3 (≈ 35.7 µM) | 10 (≈ 38.4 µM) | – | – | – | –
CC(C)=CC[C@@]12C[C@H]3[C@@H](C=C(C)C)[C@@](C(=O)c4ccccc4)(C1=O)C(=O)[C@@](CC=C(C)C)(C2=O)C3(C)C [HYPERIBONE K] | 10 (≈ 20 µM) | 13.7 (≈ 27.4 µM) | – | – | – | –
CC(C)=CC[C@H]1C[C@@]2(CC=C(C)C)C(=O)C(C(=O)c3ccccc3)=C(O)[C@](C)(C2=O)C1(C)C [HYPERIBONE L] | 15 (≈ 33.4 µM) | 9.2 (≈ 20.5 µM) | – | – | – | –
O=c1cc(-c2ccc(O)c(O)c2)oc2cc(O)cc(O)c12 [LUTEOLIN] | 14.3 (≈ 50 µM) | 12.9 (≈ 45.1 µM) | – | – | – | –
CC(C)(O)C1Cc2c(c(O)cc3oc4cc(O)cc(O)c4c(=O)c23)O1 (centres undefined) [HYPERXANTHONE A] | > 20 | > 20 | – | – | 26 | 27
O=c1c(-c2c(O)cc(O)c3c(=O)cc(-c4ccc(O)cc4)oc23)c(-c2ccc(O)cc2)oc2cc(O)cc(O)c12 | > 20 | > 20 | – | – | 27 | 26
C=C(C)C(O)Cc1c(O)c(O)cc2oc3cc(O)cc(O)c3c(=O)c12 (centres undefined) [HYPERXANTHONE C] | 11.2 (≈ 32.5 µM) | 9.3 (≈ 27 µM) | – | – | – | –
O=c1c(O[C@@H]2OC[C@@H](O)[C@@H](O)[C@@H]2O)c(-c2ccc(O)c(O)c2)oc2cc(O)cc(O)c12 | > 20 | > 20 | – | – | 11 | 17
O=c1c(O[C@@H]2O[C@@H](CO)[C@H](O)[C@H]2O)c(-c2ccc(O)c(O)c2)oc2cc(O)cc(O)c12 | – | – | inactive | inactive | – | –
